{"source": "ChEMBL document CHEMBL4689842", "about": "“EUbOPEN Chemogenomics Library wave 1” (2021)", "tested_on": "U2OS", "assay": "Multiplex assay against U2OS", "format": "toxicity, cell-based", "conditions": "human", "summary_of_the_method": "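Live cells carried four stains from seeding: Hoechst33342, BioTracker Green Microtubule Cytoskeleton Dye, MitoTracker Red and Annexin V Alexa Fluor 680. They were imaged on a CQ1 microscope at 37°C and 5% CO2 after compound addition. Using CellPathfinder machine-learning gating, cells were split into Hoechst high-intensity objects or normal cells, normal cells into healthy, pyknosed or fragmented nuclei, and pyknosed cells into mitotic or apoptotic; tubulin, mitochondrial-mass and membrane-permeability phenotypes are per cents of healthy-nucleus cells.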", "key": {"[1]": {"conditions": "12 h, 1 µM, compound concentration 1 uM, replicate 1"}, "[2]": {"conditions": "12 h, 1 µM, compound concentration 1 uM, replicate 2"}, "[3]": {"conditions": "12 h, 10 µM, compound concentration 10 uM, replicate 1"}, "[4]": {"conditions": "12 h, 10 µM, compound concentration 10 uM, replicate 2"}, "[5]": {"conditions": "24 h, 1 µM, compound concentration 1 uM, replicate 1"}, "[6]": {"conditions": "24 h, 1 µM, compound concentration 1 uM, replicate 2"}, "[7]": {"conditions": "24 h, 10 µM, compound concentration 10 uM, replicate 1"}, "[8]": {"conditions": "24 h, 10 µM, compound concentration 10 uM, replicate 2"}, "[9]": {"conditions": "48 h, 1 µM, compound concentration 1 uM, replicate 1"}, "[10]": {"conditions": "48 h, 1 µM, compound concentration 1 uM, replicate 2"}, "[11]": {"conditions": "48 h, 10 µM, compound concentration 10 uM, replicate 1"}, "[12]": {"conditions": "48 h, 10 µM, compound concentration 10 uM, replicate 2"}}, "data": [{"smiles": "Cc1ccc(C)c(Oc2ccncc2C(=O)N2CCN(C3CC3)c3ccccc32)c1", "values": [{"measurement": "Population Apoptotic (%)", "setting": "[1]", "result": 53, "unit": "%"}, {"measurement": "Population Fragmented Nuclei (%)", "setting": "[1]", "result": 10, "unit": "%"}, {"measurement": "Population Healthy Nuclei (%)", "setting": "[1]", "result": 77, "unit": "%"}, {"measurement": "Population Hoechst High Intensity Objects (%)", "setting": "[1]", "result": 7, "unit": "%"}, {"measurement": "Population Normal (%)", "setting": "[1]", "result": 92, "unit": "%"}, {"measurement": "Total Cell Count", "setting": "[1]", "result": 135}, {"measurement": "Population Apoptotic (%)", "setting": "[2]", "result": 66, "unit": "%"}, {"measurement": "Population Healthy Nuclei (%)", "setting": "[2]", "result": 75, "unit": "%"}, {"measurement": "Population Hoechst High Intensity Objects (%)", "setting": "[2]", "result": 10, "unit": "%"}, {"measurement": "Population Normal (%)", "setting": "[2]", "result": 89, "unit": "%"}, {"measurement": "Total Cell Count", "setting": "[2]", "result": 73}, {"measurement": "Population Apoptotic (%)", "setting": "[3]", "result": 48, "unit": "%"}, {"measurement": "Population Fragmented Nuclei (%)", "setting": "[3]", "result": 15, "unit": "%"}, {"measurement": "Population Healthy Nuclei (%)", "setting": "[3]", "result": 61, "unit": "%"}, {"measurement": "Population Hoechst High Intensity Objects (%)", "setting": "[3]", "result": 6, "unit": "%"}, {"measurement": "Population Mitotic Cells (%)", "setting": "[3]", "result": 51, "unit": "%"}, {"measurement": "Population Normal (%)", "setting": "[3]", "result": 93, "unit": "%"}, {"measurement": "Total Cell Count", "setting": "[3]", "result": 132}, {"measurement": "Population Apoptotic (%)", "setting": "[4]", "result": 33, "unit": "%"}, {"measurement": "Population Fragmented Nuclei (%)", "setting": "[4]", "result": 6, "unit": "%"}, {"measurement": "Population Healthy Nuclei (%)", "setting": "[4]", "result": 72, "unit": "%"}, {"measurement": "Population Hoechst High Intensity Objects (%)", "setting": "[4]", "result": 3, "unit": "%"}, {"measurement": "Population Normal (%)", "setting": "[4]", "result": 96, "unit": "%"}, {"measurement": "Total Cell Count", "setting": "[4]", "result": 59}, {"measurement": "Population Apoptotic (%)", "setting": "[5]", "result": 47, "unit": "%"}, {"measurement": "Population Fragmented Nuclei (%)", "setting": "[5]", "result": 8, "unit": "%"}, {"measurement": "Population Healthy Nuclei (%)", "setting": "[5]", "result": 76, "unit": "%"}, {"measurement": "Population Hoechst High Intensity Objects (%)", "setting": "[5]", "result": 3, "unit": "%"}, {"measurement": "Population Mitotic Cells (%)", "setting": "[5]", "result": 52, "unit": "%"}, {"measurement": "Population Normal (%)", "setting": "[5]", "result": 96, "unit": "%"}, {"measurement": "Total Cell Count", "setting": "[5]", "result": 137}, {"measurement": "Population Apoptotic (%)", "setting": "[6]", "result": 42, "unit": "%"}, {"measurement": "Population Fragmented Nuclei (%)", "setting": "[6]", "result": 27, "unit": "%"}, {"measurement": "Population Healthy Nuclei (%)", "setting": "[6]", "result": 60, "unit": "%"}, {"measurement": "Population Hoechst High Intensity Objects (%)", "setting": "[6]", "result": 6, "unit": "%"}, {"measurement": "Population Normal (%)", "setting": "[6]", "result": 93, "unit": "%"}, {"measurement": "Total Cell Count", "setting": "[6]", "result": 71}, {"measurement": "Population Apoptotic (%)", "setting": "[7]", "result": 51, "unit": "%"}, {"measurement": "Population Healthy Nuclei (%)", "setting": "[7]", "result": 50, "unit": "%"}, {"measurement": "Population Hoechst High Intensity Objects (%)", "setting": "[7]", "result": 10, "unit": "%"}, {"measurement": "Population Mitotic Cells (%)", "setting": "[7]", "result": 48, "unit": "%"}, {"measurement": "Population Normal (%)", "setting": "[7]", "result": 89, "unit": "%"}, {"measurement": "Total Cell Count", "setting": "[7]", "result": 152}, {"measurement": "Population Apoptotic (%)", "setting": "[8]", "result": 53, "unit": "%"}, {"measurement": "Population Healthy Nuclei (%)", "setting": "[8]", "result": 66, "unit": "%"}, {"measurement": "Population Hoechst High Intensity Objects (%)", "setting": "[8]", "result": 7, "unit": "%"}, {"measurement": "Population Normal (%)", "setting": "[8]", "result": 92, "unit": "%"}, {"measurement": "Total Cell Count", "setting": "[8]", "result": 65}, {"measurement": "Population Apoptotic (%)", "setting": "[9]", "result": 46, "unit": "%"}, {"measurement": "Population Fragmented Nuclei (%)", "setting": "[9]", "result": 4, "unit": "%"}, {"measurement": "Population Healthy Nuclei (%)", "setting": "[9]", "result": 82, "unit": "%"}, {"measurement": "Population Hoechst High Intensity Objects (%)", "setting": "[9]", "result": 3, "unit": "%"}, {"measurement": "Population Mitotic Cells (%)", "setting": "[9]", "result": 53, "unit": "%"}, {"measurement": "Population Normal (%)", "setting": "[9]", "result": 96, "unit": "%"}, {"measurement": "Total Cell Count", "setting": "[9]", "result": 139}, {"measurement": "Population Apoptotic (%)", "setting": "[10]", "result": 36, "unit": "%"}, {"measurement": "Population Fragmented Nuclei (%)", "setting": "[10]", "result": 6, "unit": "%"}, {"measurement": "Population Healthy Nuclei (%)", "setting": "[10]", "result": 79, "unit": "%"}, {"measurement": "Population Hoechst High Intensity Objects (%)", "setting": "[10]", "result": 4, "unit": "%"}, {"measurement": "Population Mitotic Cells (%)", "setting": "[10]", "result": 63, "unit": "%"}, {"measurement": "Population Normal (%)", "setting": "[10]", "result": 95, "unit": "%"}, {"measurement": "Total Cell Count", "setting": "[10]", "result": 69}, {"measurement": "Population Apoptotic (%)", "setting": "[11]", "result": 61, "unit": "%"}, {"measurement": "Population Fragmented Nuclei (%)", "setting": "[11]", "result": 14, "unit": "%"}, {"measurement": "Population Healthy Nuclei (%)", "setting": "[11]", "result": 42, "unit": "%"}, {"measurement": "Population Hoechst High Intensity Objects (%)", "setting": "[11]", "result": 9, "unit": "%"}, {"measurement": "Population Mitotic Cells (%)", "setting": "[11]", "result": 38, "unit": "%"}, {"measurement": "Population Normal (%)", "setting": "[11]", "result": 90, "unit": "%"}, {"measurement": "Total Cell Count", "setting": "[11]", "result": 213}, {"measurement": "Population Apoptotic (%)", "setting": "[12]", "result": 33, "unit": "%"}, {"measurement": "Population Fragmented Nuclei (%)", "setting": "[12]", "result": 22, "unit": "%"}, {"measurement": "Population Healthy Nuclei (%)", "setting": "[12]", "result": 55, "unit": "%"}, {"measurement": "Population Hoechst High Intensity Objects (%)", "setting": "[12]", "result": 1, "unit": "%"}, {"measurement": "Population Normal (%)", "setting": "[12]", "result": 98, "unit": "%"}, {"measurement": "Total Cell Count", "setting": "[12]", "result": 83}]}]}
